Only some compounds are listed: those with a hit (about 2.3% of all), similar ones and a draw of the others.
MEKK3 PB1 HTS: modulators of MEKK3-MEK5 PB1 binding, primary screen, biochemical, wildtype MEKK3, multiplex bead flow cytometry, Alexa488-MEK5. Mitogen-activated protein kinase kinase kinase 3 (Homo sapiens), Q99759. bead-based flow cytometry, Alexa488-MEK5 binding to MEKK3; actives lie on both sides; 0 = blocked by unlabeled MEK5, 100 = vehicle. binding response (% of control), % at 10 µM. actives 1.4% (n = 290,000). AID 1529, 2009;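 active = binding response more than 3 SD above or below the average of its plate-row segment, actives on both sides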;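 note: Alexa488 bead fluorescence after subtracting the streptavidin-only scavenger bead signal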
Target sequence (Q99759 whole entry, looked up): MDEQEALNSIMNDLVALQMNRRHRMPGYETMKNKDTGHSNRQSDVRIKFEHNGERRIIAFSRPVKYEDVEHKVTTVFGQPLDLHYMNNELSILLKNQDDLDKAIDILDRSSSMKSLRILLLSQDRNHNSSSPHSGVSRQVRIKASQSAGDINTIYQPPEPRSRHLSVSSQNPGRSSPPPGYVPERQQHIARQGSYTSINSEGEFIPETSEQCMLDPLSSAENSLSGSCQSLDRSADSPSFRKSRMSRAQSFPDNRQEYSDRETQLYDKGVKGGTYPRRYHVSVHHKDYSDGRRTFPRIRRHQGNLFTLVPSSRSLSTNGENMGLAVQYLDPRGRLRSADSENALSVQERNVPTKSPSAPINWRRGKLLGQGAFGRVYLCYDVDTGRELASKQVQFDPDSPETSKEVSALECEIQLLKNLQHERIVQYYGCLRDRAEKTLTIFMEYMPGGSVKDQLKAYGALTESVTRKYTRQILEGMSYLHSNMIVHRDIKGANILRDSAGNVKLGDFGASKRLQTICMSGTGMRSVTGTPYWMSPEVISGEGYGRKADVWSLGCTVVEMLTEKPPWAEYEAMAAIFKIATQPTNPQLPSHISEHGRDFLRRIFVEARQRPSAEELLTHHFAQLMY
MEKK2 mut-MEK5: MEK5 binding signal on mutant MEKK2 PB1, primary screen, biochemical, multiplex bead flow cytometry, Alexa488-MEK5; Alexa488-MEK5 binding to MEKK2 mutant; percent response, % at 10 µM; actives 0.35% (n = 290,000); in the data active = percent response above about 24%, passing the limit was not always enough
MEKK2wt PB1 HTS: modulators of MEK5 binding to wildtype MEKK2, primary screen, biochemical, multiplex bead flow cytometry, Alexa488-MEK5 | Mitogen-activated protein kinase kinase kinase 2 (Homo sapiens), Q9Y2U5 | Alexa488-MEK5 binding to MEKK2 WT; actives lie on both sides | binding response (% of control), % at 10 µM | actives 1.1% (n = 290,000) | AID 1531, 2009; in the data active = binding response below about 67% or above about 130%
ABCG2 inh: ABCG2 efflux pump inhibitors, primary screen, multiplex with ABCB1, IgMXP3 cells, flow cytometry; AID 1325, 2008; inhibition, % at 6.6 µM; Broad substrate specificity ATP-binding cassette transporter ABCG2 (Homo sapiens), Q9UNQ0; actives 0.1% (n = 190,000); JC-1 efflux;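 active = inhibition above 80%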
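Measure – % inhibition of efflux relative to nicardipine and DMSO · Test system – ABCG2 IgMXP3 and barcoded ABCB1 CCRF-Adr cell mix · Control set – nicardipine as high control, DMSO as low control · Compound – one concentration, 6.6 µM final · Signal – flow cytometry of retained JC-1 fluorescence · Timing – 10 min exposure at 25 °C with rotation, no wash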
ABCB1 inh: ABCB1 efflux pump inhibitors, primary screen, cell-based, multiplex, flow cytometry, ABCG2 counter-screen; ATP-dependent translocase ABCB1 (Homo sapiens), P08183; CCRF-Adr cells, JC-1 efflux; inhibition, % at 6.6 µM; actives 0.067% (n = 190,000); in the data active = inhibition above about 40%;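 note: higher value means more JC-1 retained so stronger ABCB1 efflux block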
MEKK2wt confirm: modulators of MEK5 binding to wildtype MEKK2, confirmation, biochemical, single concentration, multiplex bead flow cytometry. shares compounds with MEKK3 PB1 HTS. Alexa488-MEK5 binding to MEKK2 WT; actives lie on both sides. binding response (% of control), % at 10 µM. actives 2.4% (n = 5,900). AID 1892, 2009; in the data active = binding response below about 16% or above about 210%; inactive = in between
MEKK2mut confirm: mutant MEKK2 PB1-MEK5 binding signal retest – biochemical, single concentration, multiplex bead flow cytometry, confirmation. shares compounds with MEKK3 PB1 HTS. Alexa488-MEK5 binding to MEKK2 mutant. percent response, % at 10 µM. actives 2% (n = 5,900); in the data active = percent response mostly above about 71%, no sharp cut-off; inactive = mostly below about 38%;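 note: higher means compound restores mutant binding toward wildtype level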
MEKK3 confirm: MEKK3 wild-type PB1 binding to MEK5, inhibitors, confirmation, biochemical, bead multiplex flow cytometry, single concentration, wildtype. shares compounds with MEKK3 PB1 HTS. Alexa488-MEK5 binding to MEKK3; hits give low values. binding response (% of control), % at 10 µM. actives 1.8% (n = 5,900). AID 1894, 2009;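 active = binding response below 72% of control, or above a set upper limit, though filed actives all read lower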;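 note: lower values mean stronger disruption of MEK5 binding to MEKK3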
Large screens that a line does not name were inactive (follow-up assays come after a bar, where shown); [ ] = dose if it differs, or a comment.

C=CCNC(=O)CSc1ncc2c(n1)-c1c(csc1SC)CC2	none (no result: ABCG2 inh, ABCB1 inh)
Cc1nc2ccccc2nc(=O)c1NNc1ccccc1	MEKK3 PB1 HTS 51[inhibitor] | MEKK2wt confirm inactive | MEKK2mut confirm inactive | MEKK3 confirm inactive
CCCN1C(=O)/C(=C/c2ccc(C)s2)SC1=Nc1ccc(OC)cc1	none
COc1ccc(CCNC(=O)CC2Nc3cc(C)c(C)cc3NC2=O)cc1OC (configuration not stated)	MEKK3 PB1 HTS 0.0[inhibitor], MEKK2wt PB1 HTS 1.0[inhibitor] | MEKK2wt confirm inactive | MEKK2mut confirm inactive | MEKK3 confirm inactive
O=C(c1ccc2snnc2c1)N1CCN(c2ccccc2)CC1	MEKK3 PB1 HTS 129 | MEKK2wt confirm inactive | MEKK2mut confirm inactive | MEKK3 confirm inactive
COCC(=O)N1CCC(Oc2ccc(C(=O)N(C)Cc3nccs3)cc2)CC1	none (no result: ABCG2 inh, ABCB1 inh)
COc1ccc(CCNC(=O)C2CCCN2S(=O)(=O)c2cccc3nsnc23)cc1OC (configuration not stated)	none (no result: ABCG2 inh, ABCB1 inh)
C#CCOCCOCCOCCNc1nc(N2CCN(C(=O)[C@H](CCC(=O)O)n3cc(C(N)CC(C)C)nn3)CC2)nc(N2CCN(C(=O)[C@H](Cc3cc4ccccc4[nH]3)n3cc(C(N)[C@H](C)CC)nn3)CC2)n1 (some centres not stated)	none
COc1ccnc(Oc2ccccc2)c1C(=O)N/C=N/OCc1ccccc1	MEKK3 PB1 HTS 67[inhibitor] | MEKK2wt confirm inactive | MEKK2mut confirm inactive | MEKK3 confirm inactive
CCOC(=O)CC(NC(=O)c1cc2cc(Cl)cc(Cl)c2oc1=O)c1cccc([N+](=O)[O-])c1 (configuration not stated)	MEKK3 PB1 HTS 53.0[inhibitor] | MEKK2wt confirm inactive | MEKK2mut confirm inactive | MEKK3 confirm inactive
Clc1ccc(CSc2ncn[nH]2)cc1	none (no result: MEKK3 PB1 HTS, MEKK2 mut-MEK5, MEKK2wt PB1 HTS)
COc1cccc(-n2c(C)n[nH]c2=O)c1	MEKK3 PB1 HTS 3.0[inhibitor], MEKK2wt PB1 HTS 3.0[inhibitor] | MEKK2wt confirm inactive | MEKK2mut confirm inactive | MEKK3 confirm inactive
Cc1ccccc1-n1c(SCC(=O)N/N=C/C=C/c2ccccc2[N+](=O)[O-])nc2ccccc2c1=O	MEKK3 PB1 HTS 134.0 | MEKK2wt confirm inactive | MEKK2mut confirm inactive | MEKK3 confirm inactive
COc1ccc(CCNC(=O)COc2ccc(-c3ccc(C#N)cc3)cc2)cc1	none
N=c1n(Cc2ccccc2)c2ccccc2n1CC(O)COc1ccccc1 (configuration not stated)	none
CN(C)CCCNc1cc(C(C)(C)C)nc2c(-c3ccccc3)cnn12	MEKK2wt PB1 HTS 156.0 (no result: ABCG2 inh, ABCB1 inh) | MEKK2wt confirm inactive | MEKK2mut confirm inactive | MEKK3 confirm inactive
O=C(Nc1cccc(F)c1)Nc1ccnn1C1CCN(C(=O)c2cscn2)CC1	none (no result: ABCG2 inh, ABCB1 inh)
COc1cc(/C=N/Nc2ccc(Cl)cc2)ccc1OC(=O)c1cccs1	MEKK3 PB1 HTS 46.0[inhibitor] | MEKK2wt confirm inactive | MEKK2mut confirm inactive | MEKK3 confirm inactive
COC(=O)c1ccc(C2c3c(oc4ccc(Cl)cc4c3=O)C(=O)N2CCN2CCOCC2)cc1 (configuration not stated)	MEKK3 PB1 HTS 131.0 (no result: ABCG2 inh, ABCB1 inh) | MEKK2wt confirm inactive | MEKK2mut confirm inactive | MEKK3 confirm inactive
C#CCOCCOCCOCCNc1nc(N2CCN(C(=O)[C@H]([C@@H](C)CC)n3cc([C@@H](N)CC(C)C)nn3)CC2)nc(N2CCN(C(=O)[C@H](Cc3cc4ccccc4[nH]3)n3cc([C@@H](N)Cc4ccc(O)cc4)nn3)CC2)n1	MEKK2 mut-MEK5 128, MEKK2wt PB1 HTS 270 | MEKK2wt confirm 226 | MEKK2mut confirm inactive | MEKK3 confirm inactive
CCOc1nc(SCCOc2ccc(Cl)cc2Cl)nc(N(C)C)n1	none
Cc1ccc(/C=C/C(=O)NC2CCS(=O)(=O)C2)cc1 (configuration not stated)	none
COc1ccc(-c2[nH]c(-c3ccc(C)cc3)nc2SCC(=O)Nc2nccs2)cc1	MEKK3 PB1 HTS 134 | MEKK2wt confirm inactive | MEKK2mut confirm inactive | MEKK3 confirm inactive
NCC12CC3CC(C1)CC(c1ccc(Cl)cc1)(C3)C2	MEKK2wt PB1 HTS 155 | MEKK2wt confirm inactive | MEKK2mut confirm inactive | MEKK3 confirm inactive
Cc1ccc(-c2ccc(C(=O)NCCCNC(=O)c3cnccn3)o2)cc1Cl	none (no result: ABCG2 inh, ABCB1 inh)
COc1cccc(CN(C(=O)c2cc3ccccc3oc2=O)C2CCS(=O)(=O)C2)c1 (configuration not stated)	none (no result: ABCG2 inh, ABCB1 inh)
CC1CN(C(=O)CSc2cn(CC(=O)N3CCOCC3)c3ccccc23)CC(C)O1 (configuration not stated)	none (no result: ABCG2 inh, ABCB1 inh)
O=C1c2ccccc2S(=O)(=O)c2cc(C(=O)N3CCC(C(=O)N4CCCCC4)CC3)ccc21	none (no result: ABCG2 inh, ABCB1 inh)
Cc1cc(Cl)ccc1NC(=S)NCC(C)C	MEKK3 PB1 HTS 138.0 | MEKK2wt confirm inactive | MEKK2mut confirm inactive | MEKK3 confirm inactive
COc1ccc(C(=O)Nc2ccc3nc(N4CCN(C)CC4)cc(C)c3c2)c(OC)c1	MEKK2 mut-MEK5 24, MEKK2wt PB1 HTS 156 (no result: ABCG2 inh, ABCB1 inh) | MEKK2wt confirm inactive | MEKK2mut confirm inactive | MEKK3 confirm inactive
S=C(Nc1ccc(Cl)c(Cl)c1)NC1CCN(Cc2ccccc2)CC1	MEKK2 mut-MEK5 34, MEKK2wt PB1 HTS 168 | MEKK2wt confirm inactive | MEKK2mut confirm inactive | MEKK3 confirm inactive
COc1ccc(-c2cc3c(=O)n(CC(=O)N4CCCC4)ncn3n2)cc1	none (no result: ABCG2 inh, ABCB1 inh)
COC(=O)c1ccc(Oc2ccc(C(F)(F)F)cn2)cc1	MEKK3 PB1 HTS 152 | MEKK2wt confirm inactive | MEKK2mut confirm inactive | MEKK3 confirm inactive
O=C1CCC(O)CCN1CCSc1ccccc1 (configuration not stated)	none (no result: ABCG2 inh, ABCB1 inh)
O=C(COc1ccc2c(c1)OCO2)Nc1nncs1	none (no result: ABCG2 inh, ABCB1 inh)
CCOCCCn1c(=S)[nH]c2cc(C(=O)N3CCN(C)CC3)ccc2c1=O	MEKK3 PB1 HTS 70.0[inhibitor] | MEKK2wt confirm inactive | MEKK2mut confirm inactive | MEKK3 confirm inactive
COc1cccc(N2CCN(c3ccc4nnc(CCC(=O)Nc5ccccn5)n4n3)CC2)c1	none (no result: ABCG2 inh, ABCB1 inh)
CCOCCCNC(=O)c1cc(-c2ccc(Br)s2)nc2ccccc12	none (no result: ABCG2 inh, ABCB1 inh)

Assay outcomes as filed in PubChem BioAssay.
